In ChEMBL document CHEMBL3627693, “Novel aminotetrazole derivatives as selective STAT3 non-peptide inhibitors” (Eur J Med Chem, 2015) one finds Activity, inhibition and IC50 data, which are given here for 36 compounds.

In data set [1] the target is T1, Signal transducer and activator of transcription 3 (Homo sapiens, UniProt P40763). Description: Displacement of fluorescent peptide 5-FAM-G(pTyr)LPQTV-CONH2 from GST-tagged full-length human STAT3 preincubated for 60 mins followed by fluorescent peptide addition measured after 30 mins by fluorescence polarization assay. Summed up: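 Full-length GST-STAT3 (100 nM) preincubated 60 min at room temperature with compound at various concentrations or vehicle, in 50 mM NaCl, 10 mM Hepes pH 7.5, 1 mM EDTA, 0.01% Triton X-100, 2 mM DTT. Labelled peptide then added to 10 nM final, 30 min room temperature. FP read with excitation 480, emission 535 (P and S pol).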
T1 sequence (P40763 whole entry): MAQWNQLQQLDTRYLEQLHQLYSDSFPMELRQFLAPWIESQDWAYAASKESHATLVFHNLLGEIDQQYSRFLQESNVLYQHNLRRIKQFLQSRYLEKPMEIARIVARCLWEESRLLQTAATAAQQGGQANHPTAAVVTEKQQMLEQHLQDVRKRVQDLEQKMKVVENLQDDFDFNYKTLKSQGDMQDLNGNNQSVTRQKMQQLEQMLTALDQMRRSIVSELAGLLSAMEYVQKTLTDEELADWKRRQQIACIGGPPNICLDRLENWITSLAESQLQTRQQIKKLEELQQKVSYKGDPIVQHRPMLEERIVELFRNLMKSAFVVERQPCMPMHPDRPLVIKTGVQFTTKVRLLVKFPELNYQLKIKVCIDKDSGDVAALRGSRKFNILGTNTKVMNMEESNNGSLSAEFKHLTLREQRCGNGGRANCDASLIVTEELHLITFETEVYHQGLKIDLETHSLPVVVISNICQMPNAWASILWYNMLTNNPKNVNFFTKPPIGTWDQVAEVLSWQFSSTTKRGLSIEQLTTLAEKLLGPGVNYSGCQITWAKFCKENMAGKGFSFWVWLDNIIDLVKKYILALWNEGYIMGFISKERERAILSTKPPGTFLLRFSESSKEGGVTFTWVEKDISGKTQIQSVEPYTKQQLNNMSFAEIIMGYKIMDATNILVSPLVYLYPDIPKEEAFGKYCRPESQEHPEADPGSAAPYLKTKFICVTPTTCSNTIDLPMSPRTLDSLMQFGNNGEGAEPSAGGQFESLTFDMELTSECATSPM
A general note: In fluorescence polarisation assays a small probe gives low polarisation when free and higher when bound to something large.

Data set [2] has as its target T2, Signal transducer and activator of transcription 1-alpha/beta (Homo sapiens) (UniProt P42224).
T2 sequence (whole entry): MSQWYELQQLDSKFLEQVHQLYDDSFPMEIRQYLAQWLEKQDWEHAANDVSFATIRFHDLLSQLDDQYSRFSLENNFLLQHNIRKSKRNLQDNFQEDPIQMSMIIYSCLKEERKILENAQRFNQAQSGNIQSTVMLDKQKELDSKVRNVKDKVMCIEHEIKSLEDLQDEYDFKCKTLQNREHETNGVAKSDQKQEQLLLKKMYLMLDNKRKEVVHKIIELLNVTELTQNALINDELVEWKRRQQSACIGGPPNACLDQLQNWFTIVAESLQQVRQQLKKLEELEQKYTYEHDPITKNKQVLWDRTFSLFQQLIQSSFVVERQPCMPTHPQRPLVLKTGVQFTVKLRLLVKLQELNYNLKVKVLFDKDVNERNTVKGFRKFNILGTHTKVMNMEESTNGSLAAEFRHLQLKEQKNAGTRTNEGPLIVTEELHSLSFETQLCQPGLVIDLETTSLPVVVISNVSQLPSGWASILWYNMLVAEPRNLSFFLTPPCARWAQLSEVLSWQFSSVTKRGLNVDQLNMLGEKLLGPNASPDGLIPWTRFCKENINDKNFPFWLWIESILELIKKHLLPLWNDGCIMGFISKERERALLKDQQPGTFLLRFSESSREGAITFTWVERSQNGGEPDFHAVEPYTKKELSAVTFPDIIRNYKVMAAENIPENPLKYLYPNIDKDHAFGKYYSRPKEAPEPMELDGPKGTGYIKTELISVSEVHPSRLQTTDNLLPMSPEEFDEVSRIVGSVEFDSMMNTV
Put plainly: Displacement of fluorescent peptide 5-FAM-G(pTyr)YIKTE- CONH2 from GST-tagged human STAT1b preincubated for 60 mins followed by fluorescent peptide addition measured after 30 mins by fluorescence polarization assay. Summed up: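 GST-tagged human STAT1b preincubated 60 min at room temperature with compound at various concentrations or vehicle in 50 mM NaCl, 10 mM Hepes pH 7.5, 1 mM EDTA, 0.01% Triton X-100, 2 mM DTT. Labelled peptide added to 10 nM final, 30 min room temperature. Fluorescence polarization read with excitation 480, emission 535.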

Data set [3] addresses T1, Signal transducer and activator of transcription 3. Put plainly: Inhibition of STAT3 (unknown origin) expressed in Oncostatin M induced human HeLa cells at 50 uM incubated for 1 hr by luciferase reporter gene assay. The format is cell-based. Background: In a reporter assay the amount or activity of a reporter protein is the signal.
The target of data set [4] is T2, Signal transducer and activator of transcription 1-alpha/beta (Homo sapiens). Description: Inhibition of STAT1 (unknown origin) expressed in IFN-gamma induced human HeLa cells at 50 uM incubated for 1 hr by luciferase reporter gene assay. Type of data set: cell-based.
The test system of another data set is HeLa. Description: Cytotoxicity against human HeLa cells at 50 uM. The format is cell-based.
Data set [5] relates to MDA-MB-231. Put plainly: Cytotoxicity against human MDA-MB-231 cells assessed as decrease in cell proliferation after 72 hrs by MTT assay. Type of data set: functional, cell-based. For orientation: Tetrazolium assays rely on reduction of a dye to a coloured formazan, in cell work by metabolically active cells.
Another data set deals with B9. Put plainly: Cytotoxicity against mouse B9 cells assessed as decrease in cell proliferation at 50 uM after 72 hrs by MTT assay. Type of data set: functional, cell-based.
The test system of data set [6] is MDA-MB-231. Put plainly: Cytotoxicity against human MDA-MB-231 cells transfected with STAT3C assessed as decrease in cell proliferation after 72 hrs by MTT assay. Type of data set: functional, cell-based.
The test system of data set [7] is CD4-positive T cell. Put plainly: Induction of polarization of C57BL/6 mouse spleen naive CD4+ lymphocytes into Th17 lymphocytes assessed as decrease in ROR-gamma-t transcription at 50 uM. Type of data set: functional, tissue-based.
Data set [8] concerns CD4-positive T cell. Put plainly: Induction of polarization of C57BL/6 mouse spleen naive CD4+ lymphocytes into Th17 lymphocytes assessed as decrease in FoxP3 transcription at 50 uM. Type of data set: functional, tissue-based.
Data set [9] deals with CD4-positive T cell. Description: Induction of polarization of C57BL/6 mouse spleen naive CD4+ lymphocytes into Treg lymphocytes assessed as decrease in ROR-gamma-t transcription at 50 uM. Type of data set: functional, tissue-based.
Data set [10] relates to CD4-positive T cell. Put plainly: Induction of polarization of C57BL/6 mouse spleen naive CD4+ lymphocytes into Treg lymphocytes assessed as decrease in FoxP3 transcription at 50 uM. The format is functional, tissue-based.
For data set [11], the system named is CD4-positive T cell. Description: Induction of polarization of C57BL/6 mouse spleen naive CD4+ lymphocytes into Th1 lymphocytes assessed as decrease in Tbet transcription. Type of data set: functional, tissue-based.
The test system of the next data set is PBL. Put plainly: Induction IFN-gamma production in human PBL cells co-cultured with HT29 cells at 50 uM after 24 hrs by ELISA. Type of data set: functional, cell-based.
Data set [12] deals with T1, Signal transducer and activator of transcription 3. Description: Inhibition of STAT3 (unknown origin) expressed in Oncostatin M induced human HeLa cells incubated for 1 hr by luciferase reporter gene assay.
For data set [13] the target is unchanged. The note with it: HeLa, 100 uM.
For data set [14] the target is unchanged. Particulars: HeLa, 100 uM. The source holds these as a separate data set.

The source made the active and inactive calls. The calls are words filed in the database; no cut-off is given here.

Regarding `COc1cc(C=O)cc(Cl)c1OCc1ccc(C)cc1`, the outcome in [1] and in data set [2] was Active. Also, the inhibition (commonly the relative decrease from the control value, in per cent) amounted to 52.4% in [3] and 31.4% in [4].
Regarding `COc1cc(CNCC(=O)O)cc(Cl)c1OCc1ccc([N+](=O)[O-])cc1`, in data set [2], the outcome was Active. In addition, the values for the inhibition in data set [3] and in data set [4] were 15.3% and 13.1%, respectively.
As to `COc1cc(C=O)cc(Cl)c1OCc1ccc([N+](=O)[O-])cc1`, the outcome in data set [1] and in [2] was Active. Further, the inhibition in data set [3] was determined as 66.4%; in [4], 62.3%.
Turning to `COc1cc(CNC#N)cc(Cl)c1OCc1ccc([N+](=O)[O-])cc1`, the result in data set [1] and in data set [2] was Active. In addition, the inhibition was found to be 91.8% in [3] and 48.8% in [4].
On to `COc1cc(CNc2nn[nH]n2)ccc1OCc1ccc(C)cc1`, for which the results for the inhibition in data set [3] and in data set [4] were 43% and 0%, respectively.
Turning to `COc1cc(CNc2nn[nH]n2)cc(Cl)c1OCc1ccc(-n2nc(C)cc2C)cc1`, the inhibition turned out to be 2.6% in data set [3] and 13.9% in data set [4].
With `CCOc1cc(/C=C(\C#N)C(=O)NC2CCCCC2C)ccc1OCC(=O)O` (stereo not drawn), in the data set on HeLa, the Activity entry is reported as “Toxic”. Besides, the inhibition entry in [3] is “Active”.
For `COc1cc(CNc2nn[nH]n2)cc(Cl)c1OCc1ccc(C#N)cc1`, the values for the inhibition in [3] and in data set [4] were 37.4% and 13.2%, respectively.
The matching figures for `CCOc1cc(CNc2nn[nH]n2)cc(I)c1OCc1ccc([N+](=O)[O-])cc1`: 32.4% and 15.1%.
In the same order, the values of `COc1cc(CNc2nn[nH]n2)cc(Cl)c1OCc1ccc(C(N)=O)cc1` are 25.7% and 9.5%.
For `Brc1cc2c(cc1COc1ccc(-c3nn[nH]n3)cc1)OCO2`, the Activity entry in the data set on HeLa was “Toxic”. Further, the inhibition entry in data set [3] was “Active”.
As for `CCc1cc2c(cc1COc1c(Cl)cc(CNc3nn[nH]n3)cc1OC)C(C)(C)CCC2(C)C`, the inhibition in [3] turned out to be 77%; in data set [4] it was 72.7%.
As for `COc1cc(CNc2nn[nH]n2)cc(Cl)c1OCc1ccc([N+](=O)[O-])cc1`, the Activity result in the data set on MDA-MB-231 [5] and with B9 was “Dose-dependent effect” each time. The result (with MDA-MB-231 [6]; with CD4-positive T cell [11]; in data set [2]) was inactive. In addition, the result (with CD4-positive T cell [7]; with CD4-positive T cell [8]; in the data set on CD4-positive T cell [9]; in the data set with CD4-positive T cell [10]; in the data set with PBL; in data set [1]) was Active. Further, the results for the inhibition in data set [3] and in data set [4] were 70.2% and 15.7%, respectively. Further, in [12], inhibition was half-maximal at 25.7 µM (IC50). Further, the inhibition entry in [13] and in data set [14] was “Active” each time.
As for `CCCCCCCCCOc1cc(COc2c(Cl)cc(CNc3nn[nH]n3)cc2OC)ccc1[N+](=O)[O-]`, the inhibition in data set [3] was 82.7%; in [4] it was 72.9%.
Turning to `COc1ccc([N+](=O)[O-])cc1COc1c(Cl)cc(CNc2nn[nH]n2)cc1OC`, the inhibition in [3] came out at 20.4%; in data set [4], 0%.
In the same order, the values of `COC(=O)c1cccc(COc2c(Cl)cc(CNc3nn[nH]n3)cc2OC)c1` are 49.2% and 0%.
The matching figures for `COc1cc(CNc2nn[nH]n2)cc(Cl)c1OC(C)c1ccccc1` (stereo not drawn): 0% and 0%.
`COc1cc(CNc2nn[nH]n2)cc(Cl)c1OCc1cccc([N+](=O)[O-])c1`: in [1], the outcome was Active. For the same compound, the inhibition in [3] is 40.1%; in data set [4], 9.2%.
Take `COc1cc(CNc2nn[nH]n2)cc(Cl)c1OCc1cccc(-c2ccccc2)c1`: the inhibition was 8.2% in [3] and 0% in data set [4].
As to `COc1cc(CNc2nn[nH]n2)cc(Cl)c1OCc1ccc(C)cc1`, in [1], the result was Active. In data set [2], the result was inactive. Moreover, the inhibition is 53.9% in data set [3] and 11.1% in [4].
As to `COc1cc(CNc2nn[nH]n2)cc(Cl)c1OCc1ccccc1[N+](=O)[O-]`, the figures for the inhibition in data set [3] and in [4] were 31% and 1.1%, respectively.
For `COc1cc(CNc2nn[nH]n2)cc(Cl)c1OCc1cccc(C(=O)O)c1`, the inhibition came out at 36.9% in data set [3] and 10% in data set [4].
The matching figures for `CCCCCCOc1cc(COc2c(Cl)cc(CNc3nn[nH]n3)cc2OC)ccc1[N+](=O)[O-]`: 60.1% and 59.3%.
The matching figures for `COc1cc(CNc2nn[nH]n2)cc(I)c1OCc1ccc([N+](=O)[O-])cc1`: 52.1% and 0%.
The matching figures for `Clc1cc(CNc2nn[nH]n2)cc(OCCCc2ccccc2)c1OCc1ccccc1`: 26.9% and 11.1%.
Take `COc1cc(NC#N)cc(Cl)c1OCc1ccc(C)cc1`: the result in data set [1] was inactive. Besides, in data set [2], the outcome was Active. Moreover, the inhibition worked out at 50.2% in data set [3] and 10.8% in data set [4].
On to `COc1cc(CNc2nn[nH]n2)cc([N+](=O)[O-])c1OCc1ccc([N+](=O)[O-])cc1`, for which the inhibition in data set [3] turned out to be 36%; in data set [4], 6.4%.
`COc1cc(CNc2nn[nH]n2)cc(OC)c1OCc1ccc([N+](=O)[O-])cc1`: the inhibition in data set [3] was determined as 45.1%; in [4], 19.2%.
The matching figures for `CCOc1cc(CNc2nn[nH]n2)cc(Cl)c1OCc1ccc([N+](=O)[O-])cc1`: 20.4% and 34.8%.
In the same order, the values of `Oc1cc(CNc2nn[nH]n2)cc(Cl)c1OCc1ccccc1` are 30.8% and 20.4%.
The matching figures for `COc1cc(CC(c2nn[nH]n2)c2nn[nH]n2)cc(Cl)c1OCc1ccc(C)cc1`: 38.6% and 17.7%.
As for `COc1cc(CNc2nn[nH]n2)cc(Br)c1OCc1ccc([N+](=O)[O-])cc1`, the inhibition in data set [3] was 48%; in data set [4], 0%.
In the same order, the values of `COc1cc(CNc2nn[nH]n2)cc(Cl)c1OCc1ccc(-c2nccs2)cc1` are 0% and 0%.
Regarding `COc1cc(CNc2nn[nH]n2)cc(Cl)c1OCc1ccc(F)cc1`, the inhibition was found to be 50.7% in data set [3] and 1.2% in data set [4].
In the same order, the values of `COC(=O)c1ccc(COc2c(Cl)cc(CNc3nn[nH]n3)cc2OC)cc1` are 51.5% and 0%.
With `COc1cc(CNc2nn[nH]n2)cc(Cl)c1OCc1cccc(C(N)=O)c1`, the inhibition came out at 15.9% in data set [3] and 15% in data set [4].
